Results as given in ChEMBL document CHEMBL1143074, “Symplocamide A, a potent cytotoxin and chymotrypsin inhibitor from the marine Cyanobacterium Symploca sp” (J Nat Prod, 2008).
The source made the active and inactive calls. No cut-off for these calls is given here.

What was measured:
[1] = Inhibition of trypsin at 10 uM
[2] = Inhibition of chymotrypsin
Method in brief: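 Spectrophotometric assay: 0.0025 mg/mL chymotrypsin (0.0086 U) with 0.53 mM BTEE in 38 mM Tris-HCl pH 7.8, 53 mM CaCl2, 0.5 mM HCl and 32% MeOH at 25 °C. Inhibitor (from MeOH dilutions, final 6.25 × 10-5 to 7.5 × 10^-9 M) was equilibrated with substrate before enzyme addition. Absorbance at 256 nm was followed for 5 min, and the 0.5–1.5 min interval was analyzed.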

| Structure (SMILES) | Activity [1] | IC50 [2] [nM] |
| --- | --- | --- |
| CC[C@H](C)[C@@H]1NC(=O)[C@H](Cc2ccc(O)cc2)N(C)C(=O)[C@H]([C@@H](C)CC)N2C(=O)C(CCC2O)NC(=O)[C@H](CC(C)C)NC(=O)[C@@H]2C(OC1=O)C(C)CN2C(=O)[C@H](CCC(N)=O)NC(C)=O (stereo in doubt; form 1) | inactive |  |
| CC[C@H](C)[C@@H]1NC(=O)[C@H](Cc2ccc(O)cc2)N(C)C(=O)[C@H]([C@@H](C)CC)N2C(=O)C(CCC2O)NC(=O)[C@H](CC(C)C)NC(=O)[C@@H]2C(OC1=O)C(C)CN2C(=O)[C@H](CCC(N)=O)NC(C)=O (stereo in doubt; form 1) [NOSTOPEPTIN B] |  | 1730 |
| CC(=O)N[C@@H](CCC(N)=O)C(=O)N[C@@H]1C(=O)N[C@@H](CC(C)C)C(=O)N[C@H]2CC[C@@H](O)N(C2=O)[C@@H](Cc2ccccc2)C(=O)N(C)[C@@H](Cc2ccc(O)c(Cl)c2)C(=O)N[C@@H](C(C)C)C(=O)O[C@H]1C [CYANOPEPTOLIN 954] | inactive | 40 |
| CCCCCC(=O)N[C@@H](CC(=O)O)C(=O)N[C@@H]1C(=O)N[C@@H](Cc2ccc(O)cc2)C(=O)N[C@H]2CC[C@@H](O)N(C2=O)[C@@H](CC(C)C)C(=O)N(C)[C@@H](Cc2ccccc2)C(=O)N[C@@H](C(C)C)C(=O)O[C@@H]1C [CYANOPEPTOLIN 963A] | inactive | 900 |
| CC(C)C[C@@H]1NC(=O)[C@@H](NC(=O)[C@@H](NC(=O)[C@H](C)NC(=O)[C@H](CCCc2ccc(O)cc2)NC(=O)[C@H](O)CO)C(C)C)[C@@H](C)OC(=O)[C@H](C(C)C)NC(=O)[C@H](Cc2ccc(O)c(Br)c2)N(C)C(=O)[C@H]([C@@H](C)O)N2C(=O)[C@H](CC[C@H]2O)NC1=O [LARGAMIDE D] | inactive | 10000 |
| CC(C)C[C@@H]1NC(=O)[C@@H](NC(=O)[C@@H](NC(=O)[C@@H](C)NC(=O)[C@H](CCCc2ccc(O)cc2)NC(=O)[C@H](O)CO)C(C)C)[C@@H](C)OC(=O)[C@H](C(C)C)NC(=O)[C@H](Cc2ccc(O)c(Cl)c2)N(C)C(=O)[C@H]([C@@H](C)O)N2C(=O)[C@H](CC[C@H]2O)NC1=O [LARGAMIDE E] | inactive | 10000 |
| CC(C)[C@H](NC(=O)[C@@H](C)NC(=O)[C@H](CCCc1ccc(O)cc1)NC(=O)[C@H](O)CO)C(=O)N[C@@H]1C(=O)N[C@@H](Cc2ccc(O)cc2)C(=O)N[C@H]2CC[C@@H](O)N(C2=O)[C@@H]([C@@H](C)O)C(=O)N(C)[C@@H](Cc2ccc(O)c(Br)c2)C(=O)N[C@@H](C(C)C)C(=O)O[C@@H]1C [LARGAMIDE F] | inactive | 4000 |
| C/C=C1\NC(=O)[C@@H](NC(=O)[C@H](CCc2ccc(O)cc2)NC(=O)[C@H](C)NC(=O)[C@H](O)COS(=O)(=O)O)[C@@H](C)OC(=O)[C@H](C(C)C)NC(=O)[C@H](Cc2ccc(O)cc2)N(C)C(=O)[C@H](Cc2ccccc2)N2C(=O)[C@H](CC[C@H]2O)NC1=O [LYNGBYASTATIN 4] | inactive |  |
| CC[C@H](C)[C@@H]1NC(=O)[C@H](Cc2ccccc2)N(C)C(=O)[C@H](C(C)C)N2C(=O)[C@H](CC[C@H]2O)NC(=O)[C@H](CC2C=CC(O)CC2)NC(=O)[C@@H](NC(=O)[C@@H](N)CCC(=O)O)[C@@H](C)OC1=O (stereo partly specified) [MICROPEPTIN 88A] | inactive | 400 |
| CCCC(=O)N[C@@H](Cc1ccccc1)C(=O)N[C@@H](CCC(=O)O)C(=O)N[C@@H]1C(=O)N[C@@H](Cc2ccc(O)cc2)C(=O)N[C@H]2CC[C@@H](O)N(C2=O)[C@@H](C(C)C)C(=O)N(C)[C@@H](Cc2ccccc2)C(=O)N[C@@H]([C@@H](C)CC)C(=O)O[C@@H]1C [MICROPEPTIN 88C] | inactive | 4500 |
| CCCC(=O)N[C@@H](Cc1ccccc1)C(=O)N[C@@H](CCC(=O)O)C(=O)N[C@@H]1C(=O)N[C@@H](CC2C=CC(O)CC2)C(=O)N[C@H]2CC[C@@H](O)N(C2=O)[C@@H](C(C)C)C(=O)N(C)[C@@H](Cc2ccccc2)C(=O)N[C@@H]([C@@H](C)CC)C(=O)O[C@@H]1C (stereo partly specified) [MICROPEPTIN 88D] | inactive | 8960 |
| CCCC(=O)N[C@@H](Cc1ccccc1)C(=O)N[C@@H](CCC(=O)O)C(=O)N[C@@H]1C(=O)N[C@@H](CC(C)C)C(=O)N[C@H]2CC[C@@H](O)N(C2=O)[C@@H](C(C)C)C(=O)N(C)[C@@H](Cc2ccccc2)C(=O)N[C@@H]([C@@H](C)CC)C(=O)O[C@@H]1C [MICROPEPTIN 88E] | inactive | 4900 |
| CCCC(=O)N[C@@H](Cc1ccccc1)C(=O)N[C@@H](CCC(=O)OC)C(=O)N[C@@H]1C(=O)N[C@@H](Cc2ccc(O)cc2)C(=O)N[C@H]2CC[C@@H](O)N(C2=O)[C@@H](C(C)C)C(=O)N(C)[C@@H](Cc2ccccc2)C(=O)N[C@@H]([C@@H](C)CC)C(=O)O[C@@H]1C [MICROPEPTIN 88F] | inactive | 3020 |
| CC[C@H](C)[C@@H]1NC(=O)[C@H](Cc2ccccc2)N(C)C(=O)[C@H](C(C)C)N2C(=O)[C@H](CC[C@H]2O)NC(=O)[C@H](Cc2ccc(O)cc2)NC(=O)[C@@H](NC(=O)[C@H](CCC(=O)O)NC(=O)[C@H](Cc2ccc(O)cc2)NC(C)=O)[C@@H](C)OC1=O [MICROPEPTIN 88Y] | inactive | 1300 |
| CCCCCC(=O)NCC(=O)N[C@H](C(=O)N[C@@H]1C(=O)N[C@@H](CCC(N)=O)C(=O)N[C@H]2CC[C@@H](O)N(C2=O)[C@@H](Cc2ccccc2)C(=O)N(C)[C@@H](Cc2c[nH]c3ccccc23)C(=O)N[C@@H](C(C)C)C(=O)O[C@@H]1C)[C@@H](C)O [MICROPEPTIN 103] | inactive | 960 |
| CCCCCC(=O)N[C@@H](CC(=O)O)C(=O)N[C@@H]1C(=O)N[C@@H](Cc2ccc(O)cc2)C(=O)N[C@H]2CC[C@@H](O)N(C2=O)[C@@H]([C@@H](C)CC)C(=O)N(C)[C@@H](Cc2ccc(O)cc2)C(=O)N[C@@H](C(C)C)C(=O)O[C@@H]1C [MICROPEPTIN SD979] | inactive | 2400 |
| CCCCCC(=O)N[C@@H](CC(=O)O)C(=O)N[C@@H]1C(=O)N[C@@H](Cc2ccc(O)cc2)C(=O)N[C@H]2CC[C@@H](O)N(C2=O)[C@@H]([C@@H](C)CC)C(=O)N(C)[C@@H](Cc2c[nH]c3ccccc23)C(=O)N[C@@H](C(C)C)C(=O)O[C@@H]1C [MICROPEPTIN SD1002] | inactive | 3130 |
| CC[C@H](C)[C@@H]1NC(=O)[C@H](Cc2ccc(O)cc2)N(C)C(=O)[C@H](CC(C)C)N2C(=O)[C@H](CC[C@H]2O)NC(=O)[C@H](CCC(N)=O)NC(=O)[C@@H](NC(=O)[C@@H](O)Cc2ccc(O)cc2)[C@@H](C)OC1=O [MICROPEPTIN SF909] | inactive | 4400 |
| CCCCCC(=O)N[C@@H](CCC(N)=O)C(=O)N[C@@H]1C(=O)N[C@@H](Cc2ccc(O)cc2)C(=O)N[C@H]2CC[C@@H](O)N(C2=O)[C@@H](Cc2ccccc2)C(=O)N(C)[C@@H](Cc2ccc(O)cc2)C(=O)N[C@@H](C(C)C)C(=O)O[C@@H]1C [MICROPEPTIN T1] | inactive | 2850 |
| CC[C@H](C)[C@@H]1NC(=O)[C@H](Cc2ccc(O)cc2)N(C)C(=O)[C@H](Cc2ccccc2)N2C(=O)[C@H](CC[C@H]2O)NC(=O)[C@H](Cc2ccccc2)NC(=O)[C@@H](NC(=O)[C@@H](O)COP(=O)(O)O)[C@@H](C)OC1=O [MICROPEPTIN T 20] |  | 2.5 |
| CCCC(=O)N[C@@H](CCC(N)=O)C(=O)N1CC(C)C2OC(=O)[C@H]([C@@H](C)CC)NC(=O)[C@H](Cc3ccc(O)cc3)N(C)C(=O)[C@H]([C@@H](C)CC)N3C(=O)C(CCC3O)NC(=O)[C@H](CC(C)C)NC(=O)[C@H]21 (stereo partly specified) [NOSTOPEPTIN A] | inactive | 1470 |
| CC(=O)N[C@@H](CCC(N)=O)C(=O)N[C@@H]1C(=O)N[C@@H](CC(C)C)C(=O)N[C@H]2CC[C@@H](O)N(C2=O)[C@@H](Cc2ccccc2)C(=O)N(C)[C@@H](Cc2ccc(O)cc2)C(=O)N[C@@H](C(C)C)C(=O)O[C@@H]1C [NOSTOPEPTIN BN920] | inactive | 110 |
| CC[C@H](C)[C@@H]1NC(=O)[C@H](Cc2ccc(O)cc2)N(C)C(=O)[C@H](CC(C)C)N2C(=O)[C@H](CC[C@H]2O)NC(=O)[C@H](CC(C)C)NC(=O)[C@@H]2[C@@H](OC1=O)C(C)CN2C(=O)[C@H](CCC(N)=O)NC(C)=O (stereo partly specified) [NOSTOPEPTIN E] | inactive | 3600 |
| CC[C@@H](C)[C@@H]1NC(=O)[C@H](Cc2ccc(OC)cc2)N(C)C(=O)[C@H]([C@@H](C)CC)N2C(=O)[C@H](CC[C@H]2O)NC(=O)[C@H](CCc2ccc(OC)cc2)NC(=O)[C@@H](NC(=O)[C@H](CCc2ccc(O)cc2)NC(=O)[C@@H](COS(=O)(=O)O)OC)[C@@H](C)OC1=O [OSCILLAPEPTIN B] |  | 1780 |
| CC[C@@H](C)[C@@H]1NC(=O)[C@H](Cc2ccccc2)N(C)C(=O)[C@H]([C@@H](C)CC)N2C(=O)[C@H](CC[C@H]2OC)NC(=O)[C@H](CC2C=CC(O)C=C2)NC(=O)[C@@H](NC(=O)[C@@H](CCc2ccc(O)cc2)NC(=O)[C@@H](CO)OC)[C@@H](C)OC1=O (stereo partly specified) [OSCILLAPEPTIN C] |  | 2820 |
| CC[C@H](C)[C@@H]1NC(=O)[C@H](Cc2ccccc2)N(C)C(=O)[C@H]([C@@H](C)CC)N2C(=O)[C@H](CC[C@H]2O)NC(=O)[C@H](C[C@H]2C=C[C@H](O)CC2)NC(=O)[C@@H](NC(=O)[C@H](CCc2ccc(O)cc2)NC(=O)[C@@H](COS(=O)(=O)O)OC)[C@@H](C)OC1=O [OSCILLAPEPTIN D] |  | 1950 |
| CC[C@@H](C)[C@@H]1NC(=O)[C@H](Cc2ccccc2)N(C)C(=O)[C@H]([C@@H](C)CC)N2C(=O)[C@H](CC[C@H]2O)NC(=O)[C@H](CCc2ccc(O)cc2)NC(=O)[C@@H](NC(=O)[C@@H](CCc2ccc(O)cc2)NC(=O)[C@@H](COS(=O)(=O)O)OC)[C@@H](C)OC1=O [OSCILLAPEPTIN E] |  | 2640 |
